Measured values collected from several papers.
Lines come from different studies, so protocols differ.
AMY2: Pancreatic alpha-amylase (AMY2, Sus scrofa, UniProt P00690)
PADI3: Protein-arginine deiminase type-3 (PADI3, Homo sapiens, UniProt Q9ULW8)
GAK: Cyclin-G-associated kinase (GAK, Homo sapiens, UniProt O14976)
RIPK1: Receptor-interacting serine/threonine-protein kinase 1 (RIPK1, Homo sapiens, UniProt Q13546)
Maoa: Amine oxidase [flavin-containing] A (Maoa, Rattus norvegicus, UniProt P21396)
KRAS G12C: GTPase KRas (KRAS, Homo sapiens, UniProt P01116, G12C)

The inhibition of `CN(O)N=Nc1ccc(S(=O)(=O)Nc2nccs2)cc1` is reported as 42.1% (AMY2; enzyme activity, inhibitor; 120 µg/mL).
The kinact/KI of `CC(C)(C)n1nnc([C@H](CCCNC(=N)CF)NC(=O)c2ccccc2)n1` is reported as 8.67 M⁻¹ s⁻¹ (PADI3; enzyme activity, inhibitor).
`Cc1cccc(N(O)N=Nc2ccc(S(=O)(=O)Nc3onc(C)c3C)cc2)c1` gave an inhibition of 31.6% (AMY2; enzyme activity, inhibitor; 120 µg/mL).
For `FC(F)(F)c1ccc2nccc(Nc3ccc4c(c3)OCO4)c2c1`, the ΔTm was 3.2 °C (GAK; thermal stability, DSF; 10 µM).
`CCN(O)N=Nc1ccc(S(=O)(=O)Nc2cc(C)on2)cc1` has an inhibition of 42.1% (AMY2; enzyme activity, inhibitor; 120 µg/mL).
For `Nc1ncnc2occ(-c3ccc(NC(=O)Nc4cc(C(F)(F)F)ccc4F)cc3)c12`, the remaining signal was 0% (RIPK1; cell-free assay, inhibitor; 20 µM).
With `N=C(CCl)NCCC[C@H](NC(=O)c1ccccc1)c1nn[nH]n1` the kinact/KI was 49.6 M⁻¹ s⁻¹ (PADI3; enzyme activity, inhibitor).
For `COc1cc(Nc2ccnc3ccccc23)cc(OC)c1OC`, the ΔTm was 4.4 °C (GAK; thermal stability, DSF; 10 µM).
For `COc1cc(Nc2cnc(C#N)c(O[C@H](C)CN(C)C)n2)ncc1-c1cnn(C)c1`, the remaining activity was 93% (Eukaryotic translation initiation factor 2-alpha kinase 3 (EIF2AK3, Homo sapiens, UniProt Q9NZJ5); enzyme activity, inhibitor, radiometric; 10 µM).
The ΔTm of `CS(=O)(=O)c1cccc(Nc2ccnc3ccc(C(F)(F)F)cc23)c1` is reported as 0.3 °C (GAK; thermal stability, DSF; 10 µM).
With `COc1ccc(CN)cc1` the Km was 80 µM (Maoa; enzyme activity, substrate; pH 7.5).
The ΔTm of `FC(F)(F)c1ccc2nccc(Nc3ccc4c(c3)OCCO4)c2c1` is reported as 1.5 °C (GAK; thermal stability, DSF; 10 µM).
With `N=C(CF)NCCC[C@H](NC(=O)c1ccccc1C(=O)O)c1nn[nH]n1` the kinact/KI was 63.3 M⁻¹ s⁻¹ (PADI3; enzyme activity, inhibitor).
The remaining activity of `Cc1ccc(C(=O)Nc2ccc(CN3CCN(C)CC3)c(C(F)(F)F)c2)cc1C#Cc1cnc2cccnn12` is reported as 73% (GAK; enzyme activity, inhibitor; 23.5 nM).
With `O=C1OC[C@H]2OC(O)[C@H](O)[C@@H](O)[C@@H]2OC(=O)c2cc(O)c(O)c(O)c2-c2c(O)c(O)c3oc(=O)c4c(c(O)c(O)c5oc(=O)c2c3c54)-c2c1cc(O)c(O)c2O` (mixture of isomers) the IC90 was roughly 1000 nM (Genome polyprotein, protease (Hepatitis C virus genotype 1b, UniProt Q9WMX2); enzyme activity, inhibitor, fluorescence).
`C=CC(=O)Nc1ccc(-c2noc([C@@]3(C)CCCc4sc(N)c(C#N)c43)n2)cc1` gave a kinact of 0.000194 s⁻¹ (KRAS G12C; cell-free assay, inhibitor).
The inhibition of `Cc1noc(NS(=O)(=O)c2ccc(N=NN(O)c3ccccc3)cc2)c1C` is reported as 63.2% (AMY2; enzyme activity, inhibitor; 240 µg/mL).
`FC(F)(F)c1ccc2nccc(Nc3cccc(Br)c3)c2c1` gave a ΔTm of 3.8 °C (GAK; thermal stability, DSF; 10 µM).
With `CCCOc1ccc(OC)c(F)c1C(=O)c1ccc(C(=O)N[C@@H]2CNC[C@H]2NC(=O)c2ccc3[nH]ncc3c2)cc1` the remaining activity was 9% (Serine/threonine-protein kinase MRCK beta (CDC42BPB, Homo sapiens, UniProt Q9Y5S2); enzyme activity, inhibitor; 0.5 µM).
The remaining binding of `C[C@@H]1CN(c2ccc3ncc(-c4ccc5[nH]nc(C6CC6)c5c4)n3n2)C[C@H](C)O1` is reported as 90% (Cyclin-dependent kinase 19 (CDK19, Homo sapiens, UniProt Q9BWU1); binding, competition with immobilised ligand; 50 nM).
With `CC(C)(C)n1nnc([C@H](CCCNC(=N)CF)NC(=O)c2ccc(-c3ccccc3)cc2)n1` the kinact/KI was 11.7 M⁻¹ s⁻¹ (PADI3; enzyme activity, inhibitor).
With `C=CC(=O)Nc1cccc(-c2noc([C@@]3(C)CCCc4sc(N)c(C#N)c43)n2)c1` the kinact was 0.000185 s⁻¹ (KRAS G12C; cell-free assay).
`COc1cc(Cl)c(C(=O)N[C@@H](CN[C@H]2CC[C@@H](N)CC2)Cc2ccc(C#N)cc2)cc1-c1ccc(CN[C@H](C)c2ccc(C)cc2)o1` has a remaining activity of 96% (RIPK1; enzyme activity, inhibitor; 1 µM).
With `CN1CCC2(CC1)NC(=O)c1c(c3ccc(Cl)c(Cl)c3n1C)C2C#N` (racemic) the ΔTm was -0.1 °C (Serine/threonine-protein kinase DCLK1 (DCLK1, Homo sapiens, UniProt O15075); thermal stability, DSF; 10 µM).
`Fc1cc(Nc2ccnc3ccc(C(F)(F)F)cc23)ccc1Cl` has a ΔTm of 4.5 °C (GAK; thermal stability, DSF; 10 µM).
`COc1cc(C=Cc2cc(-c3ccc(N(C)C)cc3)nc(O)n2)ccc1O` has an inhibition of 72.4% (AMY2; enzyme activity, inhibitor, absorbance; 5 µg/mL).
The inhibition of `CCCN(O)N=Nc1ccc(S(=O)(=O)Nc2cc(C)on2)cc1` is reported as 10.5% (AMY2; enzyme activity, inhibitor; 20 µg/mL).
The ΔTm of `Fc1cccc(Nc2ccnc3ccc(C(F)(F)F)cc23)c1` is reported as 4.3 °C (GAK; thermal stability, DSF; 10 µM).
For `O=S(=O)(Nc1nccs1)c1ccc(N=NN(O)c2ccccc2)cc1`, the inhibition was 15.8% (AMY2; enzyme activity, inhibitor; 60 µg/mL).
The kinact/KI of `CC(C)(C)n1nnc([C@H](CCCNC(=N)CCl)NC(=O)c2ccccc2)n1` is reported as 7.67 M⁻¹ s⁻¹ (PADI3; enzyme activity, inhibitor).
For `Cc1cccc(N(O)N=Nc2ccc(S(=O)(=O)Nc3nccs3)cc2)c1`, the inhibition was 21.1% (AMY2; enzyme activity, inhibitor; 60 µg/mL).
For `CC(C)(C)n1nnc([C@H](CCCNC(=N)CCl)NC(=O)c2ccc(-c3ccccc3)cc2)n1`, the kinact/KI was 82.3 M⁻¹ s⁻¹ (PADI3; enzyme activity, inhibitor).
The Km of `NCc1ccc(C(F)(F)F)cc1` is reported as 194 µM (Maoa; enzyme activity, substrate; pH 7.5).
With `COc1cc(Nc2ccnc3cc(C#N)ccc23)cc(OC)c1OC` the ΔTm was 5.3 °C (GAK; thermal stability, DSF; 10 µM).
`NC(=O)[C@H](CCCN=C(N)N)NC(=O)c1ccccc1` gave a Km of 13900 µM (PADI3; enzyme activity, substrate).
The inhibition of `C[C@H]1O[C@H](O[C@H]2[C@H](O)[C@@H](O)[C@@H](O[C@H]3[C@H](O)[C@@H](O)C(O)O[C@@H]3CO)O[C@@H]2CO)[C@H](O)[C@@H](O)[C@@H]1N[C@H]1C=C(CO)[C@@H](O)[C@H](O)[C@H]1O` (stereo partly shown) is reported as 23.1% (AMY2; enzyme activity, inhibitor; 10 µg/mL).
With `O=C(O)CCC(=O)C(=O)O` the Km was 6.9 µM (Lysine-specific demethylase 4D (KDM4D, Homo sapiens, UniProt Q6B0I6); enzyme activity, substrate).
